Where two headings read alike, the source gives them in different places.
Experiments:
[1] = type: in vivo; conditions: human, plasma, sc
Summary of the method: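 Type 1 diabetic subjects dosed sc once daily for 4 weeks, from 0.6 mg/day rising 0.6 mg weekly to 0.6, 1.2 or 1.8 mg. Plasma taken pre-dose and 2–60 h after the final steady-state dose; sandwich ELISA with N- and C-terminal monoclonals, LLOQ 30 pmol/L. Non-compartmental: trapezoidal AUC, observed Cmax/tmax, CL/F = dose/AUC0–24 h, Vz/F = (CL/F)/λz.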

[2] = cited from earlier work

Vd/F [1]: 27.4 L
Vd/F ([1]; 0.6 mg): 27 L
Vd/F ([1]; 1.2 mg): 26 L
Vd/F ([1]; 1.8 mg): 29.3 L
Structure (SMILES): CCCCCCCCCCCCCCCC(=O)N[C@@H](CCC(=O)NCCCC[C@H](NC(=O)[C@H](C)NC(=O)[C@H](C)NC(=O)[C@H](CCC(N)=O)NC(=O)CNC(=O)[C@H](CCC(=O)O)NC(=O)[C@H](CC(C)C)NC(=O)[C@H](Cc1ccc(O)cc1)NC(=O)[C@H](CO)NC(=O)[C@H](CO)NC(=O)[C@@H](NC(=O)[C@H](CC(=O)O)NC(=O)[C@H](CO)NC(=O)[C@@H](NC(=O)[C@H](Cc1ccccc1)NC(=O)[C@@H](NC(=O)CNC(=O)[C@H](CCC(=O)O)NC(=O)[C@H](C)NC(=O)[C@@H](N)Cc1cnc[nH]1)[C@@H](C)O)[C@@H](C)O)C(C)C)C(=O)N[C@@H](CCC(=O)O)C(=O)N[C@@H](Cc1ccccc1)C(=O)N[C@H](C(=O)N[C@@H](C)C(=O)N[C@@H](Cc1c[nH]c2ccccc12)C(=O)N[C@@H](CC(C)C)C(=O)N[C@H](C(=O)N[C@@H](CCCNC(=N)N)C(=O)NCC(=O)N[C@@H](CCCNC(=N)N)C(=O)NCC(=O)O)C(C)C)[C@@H](C)CC)C(=O)O [Liraglutide, liraglutide]
V z/F ([2]; healthy volunteers and subjects with T2D, previous studies): 11 to 17 L
CL/F ([2]; studies with healthy volunteers and subjects with T2D): 1.2 L/h
